Reference: ChEMBL document CHEMBL1140867, “Photodynamic molecular beacon triggered by fibroblast activation protein on cancer-associated fibroblasts for diagnosis and treatment of epithelial cancers” (J Med Chem, 2009)
Peptide text beside a SMILES is read from it. * marks the point of attachment. Pyropheophorbide(a) = C=Cc1c(C)c2cc3nc(c4c5[nH]c(cc6nc(cc1[nH]2)C(C)=C6CC)c(C)c5C(=O)C4)[C@@H](CCC(=O)*)[C@@H]3C

Key:
[1] = system: HEK293; assay: Photocytotoxicity against mouse FAP expressing HEK293 cells assessed as reduction of cell viability at 4 uM in presence of 2 J cm'-2 radiation by MTT assay; type: functional, Homo sapiens
Outline: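 HEK-mFAP and HEK-Vector cells, 2.5×10^4 per well, grown 2 days, then incubated 24 h with compound diluted in FBS-free DMEM (DMSO/Tween 80 formulation) at 8 or 4 µM. Cells rinsed and refed, then irradiated with a 670 nm laser at 130 mW cm⁻², 16 s (2 J cm⁻²) or kept dark. Incubated overnight; MTT 2 h, SDS/HCl solubilization, absorbance read at 570 nm.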

[2] = substrate: C=Cc1c(C)c2cc3nc(c4c5[nH]c(cc6nc(cc1[nH]2)C(C)=C6CC)c(C)c5C(=O)C4)[C@@H](CCC(=O)N[C@H](C(=O)N[C@@H](CO)C(=O)NCC(=O)N1CCC[C@H]1C(=O)N[C@@H](CC(N)=O)C(=O)N[C@@H](CCC(N)=O)C(=O)N[C@@H](CCC(=O)O)C(=O)N[C@@H](CCC(N)=O)C(=O)N[C@@H](CCCCNOC(=O)CCCN(C)c1ccc(/N=N/c2cccc4nc5ccc(N(CC)CC)cc5[n+](-c5ccccc5)c24)cc1)C(N)=O)[C@@H](C)O)[C@@H]3C; assay: Activity of mouse FAP assessed as enzyme mediated drug cleavage by measuring increase in fluorescence intensity
Outline: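 Purified murine FAP (2 µg) with substrate at 0.1–6 µM in 1 mL 0.12 M NaCl/0.12 M TRIS pH 7.37 (substrate first dissolved in DMSO/Tween 80), 37 °C. Fluorescence followed continuously at ex 650/em 675 nm; excess mFAP (10 µg) added after 1 h. Initial rates (10% depletion), triplicate; Vmax, Km, kcat and kcat/Km from nonlinear Michaelis–Menten fit.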

C=Cc1c(C)c2cc3nc(c4c5[nH]c(cc6nc(cc1[nH]2)C(C)=C6CC)c(C)c5C(=O)C4)[C@@H](CCC(=O)N[C@H](C(=O)N[C@@H](CO)C(=O)NCC(=O)N1CCC[C@H]1C(=O)N[C@@H](CC(N)=O)C(=O)N[C@@H](CCC(N)=O)C(=O)N[C@@H](CCC(=O)O)C(=O)N[C@@H](CCC(N)=O)C(=O)N[C@@H](CCCCN)C(N)=O)[C@@H](C)O)[C@@H]3C ({Pyropheophorbide(a)}-TSGPNQEQK-NH2)
Activity [1]: 40%

B1: Prolyl endopeptidase FAP (Mus musculus), P97321 (protein)
chain: MKTWLKTVFGVTTLAALALVVICIVLRPSRVYKPEGNTKRALTLKDILNGTFSYKTYFPNWISEQEYLHQSEDDNIVFYNIETRESYIILSNSTMKSVNATDYGLSPDRQFVYLESDYSKLWRYSYTATYYIYDLQNGEFVRGYELPRPIQYLCWSPVGSKLAYVYQNNIYLKQRPGDPPFQITYTGRENRIFNGIPDWVYEEEMLATKYALWWSPDGKFLAYVEFNDSDIPIIAYSYYGDGQYPRTINIPYPKAGAKNPVVRVFIVDTTYPHHVGPMEVPVPEMIASSDYYFSWLTWVSSERVCLQWLKRVQNVSVLSICDFREDWHAWECPKNQEHVEESRTGWAGGFFVSTPAFSQDATSYYKIFSDKDGYKHIHYIKDTVENAIQITSGKWEAIYIFRVTQDSLFYSSNEFEGYPGRRNIYRISIGNSPPSKKCVTCHLRKERCQYYTASFSYKAKYYALVCYGPGLPISTLHDGRTDQEIQVLEENKELENSLRNIQLPKVEIKKLKDGGLTFWYKMILPPQFDRSKKYPLLIQVYGGPCSQSVKSVFAVNWITYLASKEGIVIALVDGRGTAFQGDKFLHAVYRKLGVYEVEDQLTAVRKFIEMGFIDEERIAIWGWSYGGYVSSLALASGTGLFKCGIAVAPVSSWEYYASIYSERFMGLPTKDDNLEHYKNSTVMARAEYFRNVDYLLIHGTADDNVHFQNSAQIAKALVNAQVDFQAMWYSDQNHGISSGRSQNHLYTHMTHFLKQCFSLSD
Km [2]: 1.02 µM | Vmax [2]: 36 pmol/min | kcat [2]: 0.0292 s⁻¹
